SMILES strings stand for the structures.

This note sets out measurements from ChEMBL document CHEMBL1123799, “Cardiotonic agents. 1. Novel 8-aryl-substituted imidazo[1,2-a]- and -[1,5-a]pyridines and imidazo[1,5-a]pyridinones as potential positive inotropic agents” (J Med Chem, 1987).

For one assay, the species on record is Felis catus. As to the kind of experiment: Inotropic activity as dose required to cause 20% positive or negative change in contractile force of papillary muscle from cat. The class given is functional, Muscle tissue. In short, it runs like this:
(§1)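 Papillary muscle (<1 mm diameter, ≥3 mm long) held isometric at 35 °C in bicarbonate saline (pH 7.3-7.5, 95% O2/5% CO2). Muscles under 500 mg/mm² force discarded. Compounds in water added to the bath at 1:1000, with a 15-min wash between doses. Norepinephrine 10 μM added last as internal standard. Force normalized to cross-sectional area (weight/length). Mean of ≥3 determinations.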

The species named for assay [1] is Canis familiaris. As to the kind of experiment: Electrophysiological activity as concentration causing 20 % increase in the functional refractory period of canine ventricular muscle. On the set-up: species or system Canis lupus familiaris, Muscle tissue. Put shortly:
(§2)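 Right-ventricle papillary muscle strips (5-6 mm × 1-2 mm) in a 3.5-mL bath, superfused with oxygenated saline at 36 ± 0.5 °C. Diastolic threshold set with 2 ms bipolar stimuli at 4000 ms cycle length. Paced at 4× threshold for 60 min. FRP found at 1000 ms cycle length with a premature S2 after every tenth S1 at shortening intervals. Various concentrations superfused, one compound per strip.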

Assay [2] in a line: Ability to inhibit canine cardiac cAMP phosphodiesterase III. In short, it runs like this:
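Crude enzyme from dog cardiac muscle homogenate, taken by differential centrifugation between 700g and 165000g. Assay at 37 °C with 10^-6 M cAMP plus [3H]cAMP (10^5 cpm/mL), 40 mM Tris pH 8.0, 10 mM MgCl2, 2.5 mM mercaptoethanol, 0.05 mg/mL BSA and 0.1 mg/mL enzyme. AMP and cAMP separated by PEI-cellulose ion-exchange TLC and counted by scintillation. Triplicate, up to 100 μM.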

Assay [3] is filed under the species Mustela putorius furo. As to the kind of experiment: Inotropic activity as dose required to cause 20% positive or negative change in contractile force of papillary muscle from ferret. The class given is functional, Muscle tissue. In short, it runs like this: as §1
The species named for assay [4] is Canis familiaris. Put plainly: Electrophysiological activity as concentration of the drug causing 20 % increase in the functional refractory period of canine ventricular muscle. Also on record: species or system Canis lupus familiaris, Muscle tissue. In short, it runs like this:
as §2

Assay [5] is filed under the species Mustela putorius furo. Put plainly: Inotropic activity as dose required to cause 20% positive or negative change in contractile force of papillary muscle from ferret.

With `Cc1ncc2n1CCC=C2c1ccc(NS(C)(=O)=O)cc1`, the “CF C20” value in the assay filed under Felis catus came to 2 µM. Besides, the “FRP C20” value in the assay listed under Canis familiaris [1] was 10 µM. For the compound `Cc1nccn1-c1ccc(C2=CCCn3c2cnc3C)cc1`, the “CF C20” value in the assay filed under Felis catus came out at 5 µM. In the assay filed under Canis familiaris [1], the “FRP C20” value was determined as 5 µM. The same compound came in with an IC50 in assay [2] of 150 µM. On to `Oc1ccc(-c2cccn3ccnc23)cc1`, for which the “CF C20” value in the assay filed under Felis catus stood at 15 µM. Moreover, the “FRP C20” value in the assay filed under Canis familiaris [1] was -18 µM.

Take `COC(=O)c1nc(O)n2cccc(-c3ccc(C)cc3)c12`: in the assay listed under Felis catus, the “CF C20” value was -40 µM. Regarding `CS(=O)(=O)Nc1ccc(-c2cccn3ccnc23)cc1`, the “CF C20” value in the assay filed under Felis catus stood at 10 µM. In addition, the “FRP C20” value in the assay filed under Canis familiaris [1] amounted to 50 µM. In assay [2], the IC50 was above 1000 µM. `CSc1ccc(C(=O)c2[nH]c(=O)[nH]c2C)cc1` [ENOXIMONE]: the “CF C20” value in the assay listed under Felis catus is 3 µM. With `CCCCNC(=O)NC1CCN(c2ncnc3cc(OC)c(OC)cc23)CC1` [BUQUINERAN], the “CF C20” value in the assay listed under Mustela putorius furo [3] was found to be 7 µM. For the compound `Nc1ccc(-c2cccn3ccnc23)cc1`, the “CF C20” value in the assay listed under Felis catus stood at 15 µM.

As to `Cc1ncc2c(-c3ccccc3)cccn12`, the “CF C20” value in the assay listed under Mustela putorius furo [3] is -20 µM. With `CCOc1ccc(-c2cccn3c(C)ncc23)cc1`, the “CF C20” value in the assay listed under Felis catus is -100 µM. For the compound `Cc1nccn1-c1ccc(-c2cccn3c(C)nc(Br)c23)cc1`, in the assay filed under Felis catus, the “CF C20” value was 1 µM. This compound showed an IC50 in assay [2] of 30 µM. Moreover, the “FRP C20” value in the assay listed under Canis familiaris [4] turned out to be 17 µM. On to `CC(=O)Nc1ccc(C2=CCCn3c2cnc3C)cc1`, for which the “CF C20” value in the assay listed under Felis catus was determined as 10 µM. Further, in the assay listed under Canis familiaris [1], the “FRP C20” value was 40 µM. As to `CCOC(=O)c1nc(O)n2cccc(-c3ccccc3)c12`, the “CF C20” value in the assay listed under Mustela putorius furo [5] is -10 µM. Consider `c1ccc(-c2cccn3ccnc23)cc1`, for which the “CF C20” value in the assay listed under Felis catus is 1 µM. In the assay listed under Canis familiaris [1], the “FRP C20” value is 10 µM. With `C1=C(c2ccc(-n3ccnc3)cc2)c2nccn2CC1`, the “CF C20” value in the assay listed under Felis catus came out at 29 µM. The “FRP C20” value in the assay listed under Canis familiaris [1] is 100 µM. Further, half-maximal inhibition in assay [2] (IC50) required 550 µM. On to `CCc1nccn1-c1ccc(C2=CCCn3c2cnc3CC)cc1`, for which, in the assay listed under Felis catus, the “CF C20” value was 0.8 µM. Besides, the “FRP C20” value in the assay listed under Canis familiaris [1] was 9 µM.

On to `Cc1ncc2n1CCC=C2c1ccc(O)cc1`, for which, in the assay filed under Felis catus, the “CF C20” value was found to be 30 µM. Also, the “FRP C20” value in the assay listed under Canis familiaris [1] was 100 µM. Take `Cc1ncc2n1CCC=C2c1ccccc1`: the “CF C20” value in the assay filed under Felis catus turned out to be 10 µM.

With `Nc1ccc(C2=CCCn3ccnc32)cc1`, the “CF C20” value in the assay listed under Felis catus was -5 µM.

For the compound `Cc1ncc2n1CCC=C2c1ccc(-n2ccnc2)cc1`, the “CF C20” value in the assay listed under Felis catus amounted to 9 µM. In the assay filed under Canis familiaris [1], the “FRP C20” value worked out at 14 µM. Regarding `C1=C(c2ccccc2)c2nccn2CC1`, the “CF C20” value in the assay listed under Felis catus was -15 µM. In the case of `Cc1nccn1-c1ccc(-c2cccn3c(C)ncc23)cc1`, in the assay listed under Felis catus, the “CF C20” value was 13 µM. Also, the “FRP C20” value in the assay filed under Canis familiaris [1] was 80 µM. In assay [2], this compound returned an IC50 of 65 µM. For the compound `Cc1ncc2n1CCCC2c1ccc(NS(C)(=O)=O)cc1` (configuration not stated), the “CF C20” value in the assay filed under Mustela putorius furo [3] was 0.8 µM. The “FRP C20” value in the assay listed under Canis familiaris [1] came to 80 µM. As to `CCOc1ccc(C2=CCCn3c2cnc3C)cc1`, the “CF C20” value in the assay filed under Felis catus stood at 20 µM. Further, the “FRP C20” value in the assay filed under Canis familiaris [1] worked out at 30 µM.

For the compound `COC(=O)c1nc(O)n2cccc(-c3ccc(-n4ccnc4C)cc3)c12`, the “CF C20” value in the assay listed under Felis catus was found to be 30 µM. On the same count and under the same terms, the same measure for `Cc1ccc(-c2cccn3c(O)ncc23)cc1`: 6 µM.

With `c1cc(-c2ccc(-n3ccnc3)cc2)c2nccn2c1`, in the assay filed under Felis catus, the “CF C20” value is 30 µM. In addition, in assay [2], the IC50 is 220 µM.
